This is a sample that favours compounds with a hit; in the whole collection about 3.1% have one here.
MBD2 inh: blocks human MBD2 binding to methylated DNA; Q9UBB5; TR-FRET, MBD2 binding to methylated oligonucleotide; inhibition, % at 4.4 µM; actives 0.31% (n = 370,000); in the data active = inhibition above about 13%
PRMT1 FP inh: inhibitors of human PRMT1; actives 1.3% (n = 370,000); Q99873; recombinant PRMT1, activity-based probe fluorescence polarization; AID 652257; inhibition, % at 2.79 µM;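 active = inhibition above about 21% made by adding two undisclosed values, limit read from the data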
Target sequence (Q99873 whole entry, looked up): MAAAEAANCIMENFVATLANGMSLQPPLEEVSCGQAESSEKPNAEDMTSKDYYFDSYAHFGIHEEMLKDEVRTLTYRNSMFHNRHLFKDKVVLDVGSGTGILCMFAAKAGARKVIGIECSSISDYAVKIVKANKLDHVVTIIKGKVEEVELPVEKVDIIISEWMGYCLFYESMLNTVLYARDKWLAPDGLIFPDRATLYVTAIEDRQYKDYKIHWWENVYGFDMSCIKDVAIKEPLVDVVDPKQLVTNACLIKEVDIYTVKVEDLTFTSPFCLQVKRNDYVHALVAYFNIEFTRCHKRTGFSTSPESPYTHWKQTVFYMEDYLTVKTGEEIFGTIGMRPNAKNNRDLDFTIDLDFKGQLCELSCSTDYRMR
UHRF1 MBD2 ctr: human UHRF1 methylated DNA binding inhibitors | UHRF1 binding to methylated oligo, TR-FRET | inhibition, % at 4.4 µM | actives 0.75% (n = 370,000); in the data active = inhibition above about 21%;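 note: UHRF1 SRA domain binding a hemimethylated CpG hairpin DNA probe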
RBBP9 inhibitor: blocks human serine hydrolase RBBP9. recombinant RBBP9, FP-Rh probe fluorescence polarization. AID 1515. O75884. actives 0.2% (n = 220,000). inhibition, % at 7.94 µM;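 active = inhibition above the campaign mean of all tested compounds plus 3 SD, cut at about 14% in these data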
Target sequence (O75884 whole entry, looked up): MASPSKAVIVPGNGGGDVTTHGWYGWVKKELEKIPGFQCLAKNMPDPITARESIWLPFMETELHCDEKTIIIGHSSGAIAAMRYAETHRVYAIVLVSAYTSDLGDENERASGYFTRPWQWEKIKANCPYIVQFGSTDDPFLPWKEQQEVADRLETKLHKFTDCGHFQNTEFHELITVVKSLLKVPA
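Test system – recombinant human RBBP9 · Input – RBBP9 2.5 µM in dispensing solution, pre-mixing · Medium – Tris buffer pH 8.0, NaCl, Pluronic · Schedule – preincubation 30 min plus labeling 45 min at 25 °C · Measured by – fluorescence polarization · Measure – % inhibition · Controls – DMSO and no-protein wells · Replicates – one well per compound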
ABHD5 PLIN5 PPI: blocks binding of human ABHD5 to perilipin-5; Q00G26+Q8WTS1; Split G. princeps luciferase complementation, luminescence, 4 h; inhibition, % at 4 µM; actives 0.78% (n = 360,000); AID 602281;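 active = inhibition above the mean inhibition across every tested compound plus 3 SD, cut at about 22% in these data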
LEDGF integ inh: blocks HIV-1 LEDGF/p75-dependent DNA integration. TR-FRET IN-LEDGF/p75 DNA integration, Eu/Cy5. inhibition, % at 3.7 µM. actives 0.64% (n = 370,000). AID 743269;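 active = inhibition above the screen-wide mean plus 3 SD, cut at about 13% in these data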;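 note: signal is the Cy5 over europium emission ratio at 671 and 618 nm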
PRMT1 confirm: confirmation of human PRMT1 inhibitors; shares compounds with PRMT1 FP inh; recombinant His-PRMT1, activity-based probe fluorescence polarization; inhibition, % at 2.79 µM; actives 42% (n = 3,300);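 active = mean inhibition across replicates above the hit cutoff derived for the earlier primary screen, cut at about 22% in these data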
Of the large screens only hits and unclear results are named; the others gave an inactive call (follow-up assays come after a bar, where shown).

CCC(/C=C1\Sc2ccc(OC)cc2N1CCO)=C\c1sc2ccc(OC)cc2[n+]1CCO	PRMT1 FP inh 70, ABHD5 PLIN5 PPI 43 | PRMT1 confirm inactive
CCN1CC=C2C(C#N)=C(N)C(C#N)(C#N)[C@H](c3cccc(OC)c3OC)[C@H]2C1	PRMT1 FP inh 37 | PRMT1 confirm inactive
CC(C)C[C@H]1COc2cccc(N3CCOCC3)c2S(=O)(=O)N1	none (no result: RBBP9 inhibitor, ABHD5 PLIN5 PPI)
CCCCNC(=O)NCCCN1CCN(c2ccc(F)cc2)CC1	none (no result: RBBP9 inhibitor, ABHD5 PLIN5 PPI)
CCOC(=S)SCC(=O)Nc1nccs1	PRMT1 FP inh 46 | PRMT1 confirm inactive
CC(=O)c1cnc(-c2ccccc2Cl)s1	none
COC(=O)[C@]12C[C@H](CC(=O)NCCCCc3ccccc3)C(=O)N(Cc3ccccc3)C1=C[C@H](C(C)C)O[C@@H]2C1CC1	none (no result: RBBP9 inhibitor, ABHD5 PLIN5 PPI)
O=c1nc2s/c(=C\c3ccc(-c4ccccc4[N+](=O)[O-])o3)c(=O)n2nc1-c1ccccc1	PRMT1 FP inh 59 | PRMT1 confirm inactive
O=C1c2ccccc2C(=O)c2c(O)c(O)cc(O)c21	PRMT1 FP inh 27 (no result: RBBP9 inhibitor) | PRMT1 confirm inactive
COc1ccc2c(c1)-c1ccccc1S(=O)(=O)N(C)C2	PRMT1 FP inh 29.9 (no result: RBBP9 inhibitor) | PRMT1 confirm inactive
COC1=C/C(=C/c2c(N)n3nc(CC(=O)N4CCCC4)sc3nc2=O)C=CC1=O	none (no result: RBBP9 inhibitor)
COc1ccc(NC(=O)c2ccc(NC(=O)CN3CCN(c4ccc(O)cc4)CC3)cc2)cc1	PRMT1 FP inh 34 (no result: RBBP9 inhibitor) | PRMT1 confirm inactive
COC(=O)/C=C1\OC(C)c2ccccc21 (stereo not drawn)	none (no result: RBBP9 inhibitor, ABHD5 PLIN5 PPI)
CC1CN(C(=O)c2cc([N+](=O)[O-])cc([N+](=O)[O-])c2)CC(C)O1 (stereo not drawn)	none
CC(=O)N(C)/C=C1\Sc2ccccc2C1=O	PRMT1 FP inh 78 | PRMT1 confirm inactive
COCCN1C(=O)Cc2c1nc(N)c1c(N)nc(N3CCN(c4ccc(F)cc4)CC3)c(C#N)c21	PRMT1 FP inh 27.5 | PRMT1 confirm inactive
CCCCN=C(N)NC(=O)c1ccccc1	none (no result: RBBP9 inhibitor, ABHD5 PLIN5 PPI)
Cn1cnc([N+](=O)[O-])c1S(=O)(=O)Nc1ccccc1	none (no result: RBBP9 inhibitor)
CN(C)CCNc1ccc2ncn3c4ccc(O)cc4c(=O)c1c23	PRMT1 FP inh 67 (no result: RBBP9 inhibitor) | PRMT1 confirm 88
COc1ccc(C(C#N)=C2C=CC(=NO)C=C2)cc1	PRMT1 FP inh 28 | PRMT1 confirm inactive
CCN(CC(=O)NC1CCS(=O)(=O)C1)Cc1nc2c(Br)cc(Br)cc2c(=O)[nH]1 (stereo not drawn)	none
CCOC(=O)C1=C(C)N=c2s/c(=C/c3ccc(OCC(=O)O)c(OC)c3)c(=O)n2C1c1ccc(Cl)cc1 (stereo not drawn)	PRMT1 FP inh 34 (no result: RBBP9 inhibitor) | PRMT1 confirm 22
CCN1CCN(C(=S)c2ccc([N+](=O)[O-])cc2)CC1	PRMT1 FP inh 34 | PRMT1 confirm 35
O=C1OC2(CCCCC2)OC(=O)C1=CNc1ccc2c(c1)OCO2	none
CCn1c(Cc2cccs2)nnc1SCC(=O)Nc1ccccc1-c1ccccc1	none (no result: RBBP9 inhibitor, ABHD5 PLIN5 PPI)
C=CCOC(=O)N[C@@H](c1cccc(OC)c1)[C@@H](C)/C=C/CC(=O)O	none (no result: RBBP9 inhibitor, ABHD5 PLIN5 PPI)
COc1ccc(CN2C(=O)Cc3c2nc(N)c2c(N)nc(N4CCOCC4)c(C#N)c32)cc1	PRMT1 FP inh 25.1 | PRMT1 confirm inactive
O=C(Nc1ccc(Br)cc1)C1Cc2ccccc2O/C1=N\O (stereo not drawn)	none (no result: RBBP9 inhibitor)
CC1(C)COC(c2cc([N+](=O)[O-])ccc2Cl)=N1	none
OCC1(Cc2cccc(F)c2)CCN(Cc2cccc3nccnc23)CC1	none
COc1ccccc1NC(=S)N1CCNC(=O)C1CC(=O)Nc1cccc(C)c1 (stereo not drawn)	none
O=[N+]([O-])c1cc2c(cc1C=Nc1ccccc1)OCO2	none (no result: MBD2 inh, PRMT1 FP inh, UHRF1 MBD2 ctr, LEDGF integ inh)
O=C(C1CCCN(C2CC(=O)N(c3ccc(Cl)cc3)C2=O)C1)N1CCCC1 (stereo not drawn)	PRMT1 FP inh 30 (no result: RBBP9 inhibitor) | PRMT1 confirm inactive
CCn1c(=O)n(CC(=O)N2CCCC2)c(=O)c2ccccc21	none (no result: RBBP9 inhibitor, ABHD5 PLIN5 PPI)
COc1ccc(CNCC#CC2=CCCCC2)c(OC)c1	none (no result: RBBP9 inhibitor, ABHD5 PLIN5 PPI)
O=C(c1cc(O)c(O)c([N+](=O)[O-])c1)c1ccccc1F	PRMT1 FP inh 35 (no result: RBBP9 inhibitor) | PRMT1 confirm inactive
Nc1c(C(=O)Nc2ccccc2)sc2nc(-c3cccnc3)ccc12	PRMT1 FP inh 40 (no result: ABHD5 PLIN5 PPI) | PRMT1 confirm inactive

Source: PubChem
